# In ChEMBL document CHEMBL5335771, “Thioxanthenone-based derivatives as multitarget therapeutic leads for Alzheimer's disease” (Eur J Med Chem, 2023):
# How the values were obtained:
# [1] = target: T1, Microtubule-associated protein tau (Homo sapiens, UniProt P10636); assay: Inhibition of tau (unknown origin) aggregation expressed in Escherichia coli BL21 (DE3) at 10 uM relative to control
# Summary of the method: (§1)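 E. coli BL21(DE3) carrying pTARA (T7 RNA polymerase under PBAD) and pRKT42 (four-repeat tau) grown at 37 °C in M9 with 0.5% glucose, antibiotics and 250 μM ThS to OD600 0.6. […] ThS fluorescence ex 430/em 485 nm, normalized to tau-expressing cells (100%) and non-expressing cells (0%); OD600 checked for growth.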
# Target sequence in this assay (P10636 whole entry): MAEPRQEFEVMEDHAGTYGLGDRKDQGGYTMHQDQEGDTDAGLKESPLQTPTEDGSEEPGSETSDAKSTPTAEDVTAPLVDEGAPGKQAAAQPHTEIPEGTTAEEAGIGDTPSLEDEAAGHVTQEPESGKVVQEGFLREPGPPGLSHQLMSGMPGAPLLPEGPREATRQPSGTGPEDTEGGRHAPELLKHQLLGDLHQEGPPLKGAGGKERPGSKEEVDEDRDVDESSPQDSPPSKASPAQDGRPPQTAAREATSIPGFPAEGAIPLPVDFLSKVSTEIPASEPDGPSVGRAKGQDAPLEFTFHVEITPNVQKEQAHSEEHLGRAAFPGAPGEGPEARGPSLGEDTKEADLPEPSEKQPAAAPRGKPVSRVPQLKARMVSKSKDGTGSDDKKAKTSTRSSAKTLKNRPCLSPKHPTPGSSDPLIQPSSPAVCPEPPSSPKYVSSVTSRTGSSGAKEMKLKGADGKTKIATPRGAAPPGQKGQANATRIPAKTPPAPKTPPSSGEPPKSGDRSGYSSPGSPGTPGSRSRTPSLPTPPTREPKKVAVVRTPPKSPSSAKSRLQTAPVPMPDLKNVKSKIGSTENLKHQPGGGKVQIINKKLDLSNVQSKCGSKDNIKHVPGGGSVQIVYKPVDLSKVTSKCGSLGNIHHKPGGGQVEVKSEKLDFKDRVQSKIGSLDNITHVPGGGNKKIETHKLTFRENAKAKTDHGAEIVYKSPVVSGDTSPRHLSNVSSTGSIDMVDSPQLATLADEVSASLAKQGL
# [2] = target: Amyloid-beta precursor protein (Homo sapiens, UniProt P05067); assay: Inhibition of amyloid beta 40 peptide (unknown origin) aggregation incubated for 2 hr by ThT fluorescence based spectrofluorimetric analysis
# Summary of the method: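 Aβ40 peptide aggregation enhanced with 2% HFIP; thioflavin T fluorescence read-out; run in triplicate.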
# [3] = target: T1, Microtubule-associated protein tau; assay: Inhibition of tau (unknown origin) aggregation expressed in Escherichia coli BL21 (DE3); summary of the method: as §1
# Target sequence in this assay (P10636 whole entry): as above
# [4] = target: T1, Microtubule-associated protein tau; assay: Inhibition of PHF6 peptide (unknown origin) aggregation at 10 uM measured after 3 hrs by thioflavin T fluorescence based fluorimetric analysis relative to control
# Target sequence in this assay (P10636 whole entry, looked up): as the sequence (P10636 whole entry) above
# [5] = Cytotoxicity against mouse brain Primary embryonic cortical cell assessed as cell death at 30 uM incubated for 5 hrs by propidium iodide dye based spectrofluorometric analysis relative to control; assay type: toxicity
# Summary of the method: (§2)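 Primary cortical cultures from E16.5 mouse embryo brains, trypsinized, plated on poly-D-lysine, grown in Neurobasal with glutamine, glucose, 5% horse serum and B27; compounds added at 4 DIV. Propidium iodide 30 μM; baseline F1 read 1 h after PI; ex 530/em 645 nm. Fmax after digitonin permeabilization. % death = 100×(Fn−F1)/(Fmax−F1); mean of three independent experiments.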
# [6] = Cytotoxicity against mouse brain Primary embryonic cortical cell assessed as cell death at 10 uM incubated for 24 hrs by propidium iodide dye based spectrofluorometric analysis relative to control; assay type: toxicity; summary of the method: as §2
# [7] = Cytotoxicity against mouse brain Primary embryonic cortical cell assessed as cell death at 10 uM incubated for 72 hrs by propidium iodide dye based spectrofluorometric analysis relative to control; assay type: toxicity; summary of the method: as §2
# [8] = Cytotoxicity against mouse brain Primary embryonic cortical cell assessed as cell death at 2.5 uM incubated for 3 hrs by propidium iodide dye based spectrofluorometric analysis relative to control; assay type: toxicity; summary of the method: as §2
# [9] = Cytotoxicity against mouse brain Primary embryonic cortical cell assessed as cell death at 5 uM incubated for 4 hrs by propidium iodide dye based spectrofluorometric analysis relative to control; assay type: toxicity; summary of the method: as §2
# [10] = Cytotoxicity against mouse brain Primary embryonic cortical cell assessed as cell death at 10 uM incubated for 6 hrs by propidium iodide dye based spectrofluorometric analysis relative to control; assay type: toxicity; summary of the method: as §2
# [11] = Cytotoxicity against mouse brain Primary embryonic cortical cell assessed as cell death at 10 uM incubated for 4 hrs by propidium iodide dye based spectrofluorometric analysis relative to control; assay type: toxicity; summary of the method: as §2
# [12] = Cytotoxicity against mouse brain Primary embryonic cortical cell assessed as cell death at 30 uM incubated for 6 hrs by propidium iodide dye based spectrofluorometric analysis relative to control; assay type: toxicity; summary of the method: as §2
# [13] = Cytotoxicity against mouse brain Primary embryonic cortical cell assessed as cell death at 2.5 uM incubated for 6 hrs by propidium iodide dye based spectrofluorometric analysis relative to control; assay type: toxicity; summary of the method: as §2
# [14] = Cytotoxicity against mouse brain Primary embryonic cortical cell assessed as cell death at 2.5 uM incubated for 24 hrs by propidium iodide dye based spectrofluorometric analysis relative to control; assay type: toxicity; summary of the method: as §2
# [15] = Cytotoxicity against mouse brain Primary embryonic cortical cell assessed as cell death at 30 uM incubated for 24 hrs by propidium iodide dye based spectrofluorometric analysis relative to control; assay type: toxicity; summary of the method: as §2
# [16] = Cytotoxicity against mouse brain Primary embryonic cortical cell assessed as cell death at 5 uM incubated for 3 hrs by propidium iodide dye based spectrofluorometric analysis relative to control; assay type: toxicity; summary of the method: as §2
# [17] = Cytotoxicity against mouse brain Primary embryonic cortical cell assessed as cell death at 30 uM incubated for 72 hrs by propidium iodide dye based spectrofluorometric analysis relative to control; assay type: toxicity; summary of the method: as §2
# [18] = Cytotoxicity against mouse brain Primary embryonic cortical cell assessed as cell death at 10 uM incubated for 2 hrs by propidium iodide dye based spectrofluorometric analysis relative to control; assay type: toxicity; summary of the method: as §2
# [19] = Cytotoxicity against mouse brain Primary embryonic cortical cell assessed as cell death at 30 uM incubated for 48 hrs by propidium iodide dye based spectrofluorometric analysis relative to control; assay type: toxicity; summary of the method: as §2
# [20] = Cytotoxicity against mouse brain Primary embryonic cortical cell assessed as cell death at 30 uM incubated for 3 hrs by propidium iodide dye based spectrofluorometric analysis relative to control; assay type: toxicity; summary of the method: as §2
# [21] = Cytotoxicity against mouse brain Primary embryonic cortical cell assessed as cell death at 10 uM incubated for 1 hr by propidium iodide dye based spectrofluorometric analysis relative to control; assay type: toxicity; summary of the method: as §2
# [22] = Cytotoxicity against mouse brain Primary embryonic cortical cell assessed as cell death at 10 uM incubated for 5 hrs by propidium iodide dye based spectrofluorometric analysis relative to control; assay type: toxicity; summary of the method: as §2
# [23] = Cytotoxicity against mouse brain Primary embryonic cortical cell assessed as cell death at 2.5 uM incubated for 1 hr by propidium iodide dye based spectrofluorometric analysis relative to control; assay type: toxicity; summary of the method: as §2
# [24] = Cytotoxicity against mouse brain Primary embryonic cortical cell assessed as cell death at 5 uM incubated for 24 hrs by propidium iodide dye based spectrofluorometric analysis relative to control; assay type: toxicity; summary of the method: as §2
# [25] = Cytotoxicity against mouse brain Primary embryonic cortical cell assessed as cell death at 30 uM incubated for 4 hrs by propidium iodide dye based spectrofluorometric analysis relative to control; assay type: toxicity; summary of the method: as §2
# [26] = Cytotoxicity against mouse brain Primary embryonic cortical cell assessed as cell death at 10 uM incubated for 48 hrs by propidium iodide dye based spectrofluorometric analysis relative to control; assay type: toxicity; summary of the method: as §2
# [27] = Cytotoxicity against mouse brain Primary embryonic cortical cell assessed as cell death at 2.5 uM incubated for 72 hrs by propidium iodide dye based spectrofluorometric analysis relative to control; assay type: toxicity; summary of the method: as §2
# [28] = Cytotoxicity against mouse brain Primary embryonic cortical cell assessed as cell death at 2.5 uM incubated for 2 hrs by propidium iodide dye based spectrofluorometric analysis relative to control; assay type: toxicity; summary of the method: as §2
# [29] = Cytotoxicity against mouse brain Primary embryonic cortical cell assessed as cell death at 10 uM incubated for 3 hrs by propidium iodide dye based spectrofluorometric analysis relative to control; assay type: toxicity; summary of the method: as §2
# [30] = Cytotoxicity against mouse brain Primary embryonic cortical cell assessed as cell death at 30 uM incubated for 2 hrs by propidium iodide dye based spectrofluorometric analysis relative to control; assay type: toxicity; summary of the method: as §2
# [31] = Cytotoxicity against mouse brain Primary embryonic cortical cell assessed as cell death at 5 uM incubated for 2 hrs by propidium iodide dye based spectrofluorometric analysis relative to control; assay type: toxicity; summary of the method: as §2
# [32] = Cytotoxicity against mouse brain Primary embryonic cortical cell assessed as cell death at 5 uM incubated for 6 hrs by propidium iodide dye based spectrofluorometric analysis relative to control; assay type: toxicity; summary of the method: as §2
# [33] = Cytotoxicity against mouse brain Primary embryonic cortical cell assessed as cell death at 5 uM incubated for 48 hrs by propidium iodide dye based spectrofluorometric analysis relative to control; assay type: toxicity; summary of the method: as §2
# [34] = Cytotoxicity against mouse brain Primary embryonic cortical cell assessed as cell death at 5 uM incubated for 5 hrs by propidium iodide dye based spectrofluorometric analysis relative to control; assay type: toxicity; summary of the method: as §2
# [35] = Cytotoxicity against mouse brain Primary embryonic cortical cell assessed as cell death at 2.5 uM incubated for 5 hrs by propidium iodide dye based spectrofluorometric analysis relative to control; assay type: toxicity; summary of the method: as §2
# [36] = Cytotoxicity against mouse brain Primary embryonic cortical cell assessed as cell death at 2.5 uM incubated for 4 hrs by propidium iodide dye based spectrofluorometric analysis relative to control; assay type: toxicity; summary of the method: as §2
# [37] = Cytotoxicity against mouse brain Primary embryonic cortical cell assessed as cell death at 2.5 uM incubated for 48 hrs by propidium iodide dye based spectrofluorometric analysis relative to control; assay type: toxicity; summary of the method: as §2
# [38] = Cytotoxicity against mouse brain Primary embryonic cortical cell assessed as cell death at 5 uM incubated for 72 hrs by propidium iodide dye based spectrofluorometric analysis relative to control; assay type: toxicity; summary of the method: as §2
# [39] = Cytotoxicity against mouse brain Primary embryonic cortical cell assessed as cell death at 5 uM incubated for 1 hr by propidium iodide dye based spectrofluorometric analysis relative to control; assay type: toxicity; summary of the method: as §2
# [40] = Cytotoxicity against mouse brain Primary embryonic cortical cell assessed as cell death at 30 uM incubated for 1 hr by propidium iodide dye based spectrofluorometric analysis relative to control; assay type: toxicity; summary of the method: as §2
# Cholinesterase [41] = target: Cholinesterase (Equus caballus, UniProt P81908); assay: Inhibition of equine serum BChE using butyrylthiocholine iodide as substrate preincubated for 20 mins followed by substrate addition by DTNB reagent based Ellman's method; assay type: cell-free
# Cholinesterase [42] = target: Cholinesterase (Homo sapiens, UniProt P06276); assay: Inhibition of human recombinant BChE using acetylthiocholine iodide as substrate preincubated for 20 mins followed by substrate addition by DTNB reagent based Ellman's method
# Summary of the method: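 Human BChE was assayed by the Ellman spectrophotometric method. IC50 values are means of three independent experiments, each run in triplicate.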
# Acetylcholinesterase [43] = target: Acetylcholinesterase (Electrophorus electricus, UniProt O42275); assay: Inhibition of electric eel AChE using acetylthiocholine iodide as substrate preincubated for 20 mins followed by substrate addition by DTNB reagent based Ellman's method
# Acetylcholinesterase [44] = target: Acetylcholinesterase (Homo sapiens, UniProt P22303); assay: Inhibition of human recombinant AChE using acetylthiocholine iodide as substrate preincubated for 20 mins followed by substrate addition by DTNB reagent based Ellman's method
# Acetylcholinesterase (Homo sapiens, UniProt P22303), sequence (P22303 whole entry): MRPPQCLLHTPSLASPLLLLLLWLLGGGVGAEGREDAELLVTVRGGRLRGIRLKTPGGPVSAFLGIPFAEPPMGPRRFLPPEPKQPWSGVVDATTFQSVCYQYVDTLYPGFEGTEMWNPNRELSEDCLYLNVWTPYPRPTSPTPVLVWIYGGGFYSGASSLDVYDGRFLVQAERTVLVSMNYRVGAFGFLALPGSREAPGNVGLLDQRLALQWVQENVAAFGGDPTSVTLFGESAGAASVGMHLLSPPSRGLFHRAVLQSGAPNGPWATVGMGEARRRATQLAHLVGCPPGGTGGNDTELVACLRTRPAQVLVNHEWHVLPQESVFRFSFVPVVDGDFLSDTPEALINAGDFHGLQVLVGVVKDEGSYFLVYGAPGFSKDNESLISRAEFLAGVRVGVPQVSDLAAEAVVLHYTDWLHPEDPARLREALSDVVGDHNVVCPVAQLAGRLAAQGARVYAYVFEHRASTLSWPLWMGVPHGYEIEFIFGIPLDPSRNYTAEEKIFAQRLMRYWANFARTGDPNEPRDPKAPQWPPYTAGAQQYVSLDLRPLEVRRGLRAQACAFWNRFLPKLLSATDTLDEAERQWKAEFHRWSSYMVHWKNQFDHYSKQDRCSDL
# Amyloid-beta precursor protein, sequence (P05067 whole entry): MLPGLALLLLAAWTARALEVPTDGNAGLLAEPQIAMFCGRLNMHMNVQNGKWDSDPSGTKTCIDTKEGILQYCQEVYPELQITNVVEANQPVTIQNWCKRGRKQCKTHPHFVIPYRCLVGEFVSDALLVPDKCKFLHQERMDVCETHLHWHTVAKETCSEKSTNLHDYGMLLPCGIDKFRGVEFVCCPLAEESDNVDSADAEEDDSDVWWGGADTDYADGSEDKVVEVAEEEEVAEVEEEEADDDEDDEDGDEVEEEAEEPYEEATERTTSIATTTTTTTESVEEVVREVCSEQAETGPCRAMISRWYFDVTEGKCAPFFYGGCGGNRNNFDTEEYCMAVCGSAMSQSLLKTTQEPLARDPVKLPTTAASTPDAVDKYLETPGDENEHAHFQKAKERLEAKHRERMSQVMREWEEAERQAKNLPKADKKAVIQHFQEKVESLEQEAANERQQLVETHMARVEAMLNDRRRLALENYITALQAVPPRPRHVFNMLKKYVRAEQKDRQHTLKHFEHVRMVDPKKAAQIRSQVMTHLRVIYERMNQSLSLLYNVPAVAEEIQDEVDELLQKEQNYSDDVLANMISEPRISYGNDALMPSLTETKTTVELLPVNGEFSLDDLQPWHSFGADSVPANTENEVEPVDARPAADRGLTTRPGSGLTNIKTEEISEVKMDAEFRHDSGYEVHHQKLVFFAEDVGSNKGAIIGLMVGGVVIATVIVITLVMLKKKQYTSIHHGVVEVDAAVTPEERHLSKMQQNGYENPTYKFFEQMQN
# Cholinesterase (Equus caballus, UniProt P81908), sequence (P81908 whole entry): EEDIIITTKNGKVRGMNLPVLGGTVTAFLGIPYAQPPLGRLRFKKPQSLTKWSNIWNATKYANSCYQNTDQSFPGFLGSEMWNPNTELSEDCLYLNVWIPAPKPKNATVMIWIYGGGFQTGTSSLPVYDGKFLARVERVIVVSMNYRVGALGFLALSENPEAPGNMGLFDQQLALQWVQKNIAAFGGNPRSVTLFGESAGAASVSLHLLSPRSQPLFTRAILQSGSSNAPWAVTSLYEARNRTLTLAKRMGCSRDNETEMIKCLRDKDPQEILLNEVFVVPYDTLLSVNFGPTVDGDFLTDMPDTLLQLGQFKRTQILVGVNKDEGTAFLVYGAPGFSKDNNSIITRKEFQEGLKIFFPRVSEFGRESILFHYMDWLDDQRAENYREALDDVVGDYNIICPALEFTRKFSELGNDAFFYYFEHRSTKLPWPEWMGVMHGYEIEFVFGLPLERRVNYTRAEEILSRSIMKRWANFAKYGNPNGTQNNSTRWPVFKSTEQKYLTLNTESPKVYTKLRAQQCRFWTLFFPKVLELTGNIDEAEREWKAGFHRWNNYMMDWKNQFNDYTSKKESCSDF
# Cholinesterase (Homo sapiens, UniProt P06276), sequence (P06276 whole entry): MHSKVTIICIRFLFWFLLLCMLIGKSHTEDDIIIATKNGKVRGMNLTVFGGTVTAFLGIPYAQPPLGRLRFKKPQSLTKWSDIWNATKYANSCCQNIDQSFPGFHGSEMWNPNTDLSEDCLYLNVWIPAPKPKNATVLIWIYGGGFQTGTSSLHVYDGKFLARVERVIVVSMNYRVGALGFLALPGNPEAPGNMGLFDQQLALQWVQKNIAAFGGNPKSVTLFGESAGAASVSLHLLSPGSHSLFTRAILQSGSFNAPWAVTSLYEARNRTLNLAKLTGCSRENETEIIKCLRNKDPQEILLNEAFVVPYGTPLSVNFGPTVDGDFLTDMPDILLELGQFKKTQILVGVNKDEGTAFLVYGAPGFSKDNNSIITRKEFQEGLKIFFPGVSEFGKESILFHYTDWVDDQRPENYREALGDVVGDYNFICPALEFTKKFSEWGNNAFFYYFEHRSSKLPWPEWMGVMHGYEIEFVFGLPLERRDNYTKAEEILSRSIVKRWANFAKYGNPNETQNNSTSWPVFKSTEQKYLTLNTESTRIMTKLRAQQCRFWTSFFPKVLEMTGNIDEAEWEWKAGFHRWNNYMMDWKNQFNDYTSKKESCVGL
# Acetylcholinesterase (Electrophorus electricus, UniProt O42275), sequence (O42275 whole entry): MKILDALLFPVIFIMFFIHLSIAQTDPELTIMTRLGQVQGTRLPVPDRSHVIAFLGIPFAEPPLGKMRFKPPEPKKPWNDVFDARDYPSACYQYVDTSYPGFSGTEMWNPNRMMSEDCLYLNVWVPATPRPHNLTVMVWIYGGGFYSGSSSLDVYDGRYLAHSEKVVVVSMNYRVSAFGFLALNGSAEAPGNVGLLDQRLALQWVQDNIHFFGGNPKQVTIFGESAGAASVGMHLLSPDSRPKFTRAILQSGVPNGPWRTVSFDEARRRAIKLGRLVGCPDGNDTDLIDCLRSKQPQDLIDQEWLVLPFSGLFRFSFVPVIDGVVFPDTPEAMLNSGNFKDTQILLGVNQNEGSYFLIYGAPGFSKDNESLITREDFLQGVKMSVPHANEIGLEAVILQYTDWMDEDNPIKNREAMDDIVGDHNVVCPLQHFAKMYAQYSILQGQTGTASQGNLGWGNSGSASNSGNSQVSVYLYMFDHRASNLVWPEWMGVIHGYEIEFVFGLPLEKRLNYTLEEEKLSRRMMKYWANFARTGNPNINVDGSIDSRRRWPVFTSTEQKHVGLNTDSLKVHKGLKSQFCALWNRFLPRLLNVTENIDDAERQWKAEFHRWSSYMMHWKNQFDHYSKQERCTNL
structure (smiles),measurement,setting,value
Nc1ccc(NCCC[C@@H]2CCCN3CCCC[C@H]23)c2c(=O)c3ccccc3sc12,inhibition,[1],26%
same,IC50,[2],1.3 µM
O=c1c2ccccc2sc2c([N+](=O)[O-])ccc(NC[C@@H]3CCCN4CCCC[C@H]34)c12,IC50,[3],15 µM
same,IC50,[2],20 µM
CCN(CC)CCCNc1ccc(N)c2sc3ccc(OC)cc3c(=O)c12,inhibition,[4],> 80%
same,inhibition,[1],24%
same,IC50,[2],21 µM
Cc1ccc(NCCC[C@@H]2CCCN3CCCC[C@H]23)c2c(=O)c3cc(O)ccc3sc12,IC50,[3],7.3 µM
same,inhibition,[4],> 80%
same,IC50,[2],2.9 µM
COc1ccc2sc3c(C)ccc(NCCC[C@@H]4CCCN5CCCC[C@H]45)c3c(=O)c2c1,Activity,[5],9.3%
same,Activity,[6],19.6%
same,Activity,[7],42.1%
same,Activity,[8],1.8%
same,Activity,[9],3.3%
same,Activity,[10],4%
same,Activity,[11],5.3%
same,Activity,[12],10.7%
same,Activity,[13],2%
same,IC50,[3],5.9 µM
same,Activity,[14],8.9%
same,Activity,[15],48.6%
same,Activity,[16],1.8%
same,Activity,[17],54.3%
same,Activity,[18],5.8%
same,Activity,[19],52.4%
same,Activity,[20],7.1%
same,Activity,[21],4.2%
same,Activity,[22],6.1%
same,Activity,[23],-0.1%
same,Activity,[24],17.8%
same,Activity,[25],9.5%
same,Activity,[26],27.4%
same,Activity,[27],33.6%
same,Activity,[28],1.6%
same,Activity,[29],4.9%
same,Activity,[30],5.7%
same,Activity,[31],3.4%
same,Activity,[32],5.7%
same,Activity,[33],27.8%
same,Activity,[34],4.4%
same,Activity,[35],1.9%
same,Activity,[36],2.2%
same,Activity,[37],18.4%
same,Activity,[38],37.6%
same,Activity,[39],1%
same,Activity,[40],3.8%
same,IC50,[2],2.5 µM
COc1ccc2sc3c([N+](=O)[O-])ccc(NC[C@@H]4CCCN5CCCC[C@H]45)c3c(=O)c2c1,inhibition,[1],32%
same,IC50,[2],11 µM
Cc1ccc(NC[C@@H]2CCCN3CCCC[C@H]23)c2c(=O)c3cc(O)ccc3sc12,IC50,[3],9.1 µM
same,IC50,[2],5.9 µM
Nc1ccc(NC[C@@H]2CCCN3CCCC[C@H]23)c2c(=O)c3ccccc3sc12,IC50,[3],8.6 µM
same,IC50,[2],14 µM
COc1ccc2sc3c([N+](=O)[O-])ccc(NCC[C@@H]4CCCN5CCCC[C@H]45)c3c(=O)c2c1,IC50,Cholinesterase [41],0.15 µM
same,IC50,[3],6.9 µM
same,IC50,Cholinesterase [42],1.82 µM
same,IC50,Acetylcholinesterase [43],2.3 µM
same,IC50,Acetylcholinesterase [44],4.75 µM
same,IC50,[2],9.1 µM
COc1ccc2sc3c(N)ccc(NCC[C@@H]4CCCN5CCCC[C@H]45)c3c(=O)c2c1,IC50,Cholinesterase [41],0.15 µM
same,IC50,Cholinesterase [42],0.99 µM
same,IC50,Acetylcholinesterase [43],1.9 µM
same,inhibition,[1],33%
same,IC50,Acetylcholinesterase [44],2.4 µM
same,IC50,[2],13 µM
